Test results as given in ChEMBL document CHEMBL5653631, “A Potent and Selective ULK1 Inhibitor Suppresses Autophagy and Sensitizes Cancer Cells to Nutrient Stress” (iScience, 2018).

Legend:
[1] = molecular target: Tyrosine-protein kinase FRK (Homo sapiens) (UniProt P42685); assay: Inhibition of human recombinant FRK at 40 nM related to control ULK1
[2] = molecular target: T1, Tyrosine-protein kinase ITK/TSK (Homo sapiens) (UniProt Q08881); assay: Inhibition of human recombinant ITK at 40 nM related to control ULK1
T1 sequence (whole entry): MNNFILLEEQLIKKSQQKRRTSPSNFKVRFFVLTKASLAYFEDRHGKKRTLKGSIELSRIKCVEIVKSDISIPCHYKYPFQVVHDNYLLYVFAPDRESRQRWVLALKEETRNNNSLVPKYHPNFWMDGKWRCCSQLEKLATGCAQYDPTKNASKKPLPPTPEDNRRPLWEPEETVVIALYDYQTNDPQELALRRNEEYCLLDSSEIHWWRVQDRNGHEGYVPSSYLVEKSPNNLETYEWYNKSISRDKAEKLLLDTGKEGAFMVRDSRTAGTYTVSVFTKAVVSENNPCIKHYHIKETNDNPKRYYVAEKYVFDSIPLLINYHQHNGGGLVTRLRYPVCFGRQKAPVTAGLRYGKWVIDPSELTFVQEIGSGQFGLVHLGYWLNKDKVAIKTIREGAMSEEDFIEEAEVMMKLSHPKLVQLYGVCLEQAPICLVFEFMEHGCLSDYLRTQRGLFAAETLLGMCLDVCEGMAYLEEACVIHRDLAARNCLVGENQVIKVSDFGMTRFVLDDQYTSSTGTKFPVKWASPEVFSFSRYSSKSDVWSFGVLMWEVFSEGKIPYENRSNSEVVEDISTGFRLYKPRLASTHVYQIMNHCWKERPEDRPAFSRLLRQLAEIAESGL

[3] = molecular target: T2, Activin receptor type-1B (Homo sapiens) (UniProt P36896); assay: Inhibition of human recombinant ALK4 at 15 nM related to control ULK1
T2 sequence (whole entry): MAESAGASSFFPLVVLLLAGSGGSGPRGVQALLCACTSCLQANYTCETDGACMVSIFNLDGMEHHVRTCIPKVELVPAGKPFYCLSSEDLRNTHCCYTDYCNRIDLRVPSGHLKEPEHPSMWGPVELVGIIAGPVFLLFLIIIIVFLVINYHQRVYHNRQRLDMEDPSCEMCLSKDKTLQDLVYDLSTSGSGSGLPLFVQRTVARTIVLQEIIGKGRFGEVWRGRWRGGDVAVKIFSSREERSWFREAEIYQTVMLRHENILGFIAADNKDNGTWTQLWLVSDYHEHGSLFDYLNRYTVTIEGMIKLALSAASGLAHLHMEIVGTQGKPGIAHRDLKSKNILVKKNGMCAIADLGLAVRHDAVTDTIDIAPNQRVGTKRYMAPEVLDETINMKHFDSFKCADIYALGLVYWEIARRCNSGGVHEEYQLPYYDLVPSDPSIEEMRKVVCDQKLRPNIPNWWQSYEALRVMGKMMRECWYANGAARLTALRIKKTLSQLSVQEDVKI
Procedure, shortened: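 Panel of 327 recombinant human kinases, each assayed in vitro by radiometric activity assay in duplicate at a single inhibitor concentration per compound, chosen with reference to its ULK1 inhibition. Activity remaining was expressed as percent of vehicle control, and percent inhibition was calculated as 100 minus percent activity remaining.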

[4] = molecular target: Focal adhesion kinase 1 (Homo sapiens) (UniProt Q05397); assay: Inhibition of human recombinant FAK at 15 nM in presence of ATP by radiometric assay relative to control
Sequence of Focal adhesion kinase 1 (Homo sapiens) (Q05397 2-1052 limits assumed): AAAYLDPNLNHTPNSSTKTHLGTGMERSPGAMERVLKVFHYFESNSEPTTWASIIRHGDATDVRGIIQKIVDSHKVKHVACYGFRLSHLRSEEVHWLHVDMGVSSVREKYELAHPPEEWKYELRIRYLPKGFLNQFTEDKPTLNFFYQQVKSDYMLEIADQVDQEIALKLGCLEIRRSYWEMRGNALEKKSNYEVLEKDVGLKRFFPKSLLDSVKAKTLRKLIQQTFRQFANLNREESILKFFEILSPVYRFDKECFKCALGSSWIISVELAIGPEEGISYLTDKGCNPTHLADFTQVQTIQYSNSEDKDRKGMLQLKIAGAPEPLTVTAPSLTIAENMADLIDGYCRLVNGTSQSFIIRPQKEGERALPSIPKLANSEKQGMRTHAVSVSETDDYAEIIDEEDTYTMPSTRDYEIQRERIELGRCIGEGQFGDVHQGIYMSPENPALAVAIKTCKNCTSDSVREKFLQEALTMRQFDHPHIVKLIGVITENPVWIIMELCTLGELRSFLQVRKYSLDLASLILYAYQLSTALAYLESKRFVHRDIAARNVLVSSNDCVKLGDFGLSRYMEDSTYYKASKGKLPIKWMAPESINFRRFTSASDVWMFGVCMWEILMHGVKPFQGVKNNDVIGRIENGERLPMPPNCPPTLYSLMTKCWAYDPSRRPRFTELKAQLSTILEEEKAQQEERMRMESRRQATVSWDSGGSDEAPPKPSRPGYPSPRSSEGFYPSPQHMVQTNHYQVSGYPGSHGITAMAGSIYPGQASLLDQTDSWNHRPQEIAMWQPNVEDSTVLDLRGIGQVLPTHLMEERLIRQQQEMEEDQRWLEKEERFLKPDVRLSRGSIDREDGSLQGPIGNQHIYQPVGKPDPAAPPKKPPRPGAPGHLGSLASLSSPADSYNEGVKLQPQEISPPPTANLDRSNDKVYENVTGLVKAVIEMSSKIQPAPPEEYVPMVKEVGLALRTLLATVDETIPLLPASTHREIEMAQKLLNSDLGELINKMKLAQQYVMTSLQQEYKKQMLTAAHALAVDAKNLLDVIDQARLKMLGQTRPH

[5] = molecular target: Ephrin type-A receptor 4 (Homo sapiens) (UniProt P54764); assay: Inhibition of human recombinant EphA4 at 15 nM in presence of ATP by radiometric assay relative to control
Sequence of Ephrin type-A receptor 4 (Homo sapiens) (P54764 whole entry): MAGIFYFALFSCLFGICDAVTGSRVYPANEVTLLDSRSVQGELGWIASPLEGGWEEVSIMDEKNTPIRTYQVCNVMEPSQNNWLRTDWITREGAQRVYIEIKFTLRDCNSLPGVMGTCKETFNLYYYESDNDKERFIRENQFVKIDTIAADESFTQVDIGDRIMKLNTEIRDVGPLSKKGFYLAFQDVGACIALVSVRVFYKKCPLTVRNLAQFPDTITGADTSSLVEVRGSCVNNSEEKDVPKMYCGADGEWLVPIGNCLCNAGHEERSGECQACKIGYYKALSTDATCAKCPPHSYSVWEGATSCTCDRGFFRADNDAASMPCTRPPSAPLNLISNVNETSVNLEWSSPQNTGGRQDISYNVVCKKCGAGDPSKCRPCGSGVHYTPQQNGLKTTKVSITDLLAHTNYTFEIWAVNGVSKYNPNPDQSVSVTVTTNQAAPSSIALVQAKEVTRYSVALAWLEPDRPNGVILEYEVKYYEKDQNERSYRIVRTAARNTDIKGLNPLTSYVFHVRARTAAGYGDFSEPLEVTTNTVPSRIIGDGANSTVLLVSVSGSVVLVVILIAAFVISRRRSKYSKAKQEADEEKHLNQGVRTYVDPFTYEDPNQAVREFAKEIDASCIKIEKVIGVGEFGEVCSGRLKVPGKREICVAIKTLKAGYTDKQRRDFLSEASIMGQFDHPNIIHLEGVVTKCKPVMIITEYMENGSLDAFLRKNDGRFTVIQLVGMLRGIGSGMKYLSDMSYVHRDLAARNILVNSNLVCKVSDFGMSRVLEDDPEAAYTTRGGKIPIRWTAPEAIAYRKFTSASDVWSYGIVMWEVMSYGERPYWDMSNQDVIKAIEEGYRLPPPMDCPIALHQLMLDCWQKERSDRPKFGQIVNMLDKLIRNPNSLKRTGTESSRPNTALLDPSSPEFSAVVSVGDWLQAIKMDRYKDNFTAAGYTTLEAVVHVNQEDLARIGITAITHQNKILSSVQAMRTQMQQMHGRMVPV

[6] = molecular target: Calcium/calmodulin-dependent protein kinase type 1G (Homo sapiens) (UniProt Q96NX5); assay: Inhibition of human recombinant CaMK1g at 500 nM in presence of ATP by radiometric assay relative to control
Sequence of Calcium/calmodulin-dependent protein kinase type 1G (Homo sapiens) (Q96NX5 whole entry): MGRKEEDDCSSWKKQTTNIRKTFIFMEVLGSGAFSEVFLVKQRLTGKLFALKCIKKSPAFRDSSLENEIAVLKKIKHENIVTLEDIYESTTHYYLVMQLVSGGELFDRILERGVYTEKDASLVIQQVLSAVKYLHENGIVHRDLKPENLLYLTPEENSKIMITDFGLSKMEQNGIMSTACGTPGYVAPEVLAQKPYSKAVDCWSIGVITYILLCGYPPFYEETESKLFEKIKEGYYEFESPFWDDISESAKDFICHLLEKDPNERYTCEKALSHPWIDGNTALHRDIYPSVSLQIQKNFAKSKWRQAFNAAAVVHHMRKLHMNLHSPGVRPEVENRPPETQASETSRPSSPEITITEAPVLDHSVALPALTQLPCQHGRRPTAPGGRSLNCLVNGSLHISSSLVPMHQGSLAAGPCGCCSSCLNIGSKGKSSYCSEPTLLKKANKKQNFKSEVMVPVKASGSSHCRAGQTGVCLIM

[7] = molecular target: Serine/threonine-protein kinase SBK1 (Homo sapiens) (UniProt Q52WX2); assay: Inhibition of human recombinant SBK1 at 500 nM related to control ULK1
Sequence of Serine/threonine-protein kinase SBK1 (Homo sapiens) (Q52WX2 whole entry): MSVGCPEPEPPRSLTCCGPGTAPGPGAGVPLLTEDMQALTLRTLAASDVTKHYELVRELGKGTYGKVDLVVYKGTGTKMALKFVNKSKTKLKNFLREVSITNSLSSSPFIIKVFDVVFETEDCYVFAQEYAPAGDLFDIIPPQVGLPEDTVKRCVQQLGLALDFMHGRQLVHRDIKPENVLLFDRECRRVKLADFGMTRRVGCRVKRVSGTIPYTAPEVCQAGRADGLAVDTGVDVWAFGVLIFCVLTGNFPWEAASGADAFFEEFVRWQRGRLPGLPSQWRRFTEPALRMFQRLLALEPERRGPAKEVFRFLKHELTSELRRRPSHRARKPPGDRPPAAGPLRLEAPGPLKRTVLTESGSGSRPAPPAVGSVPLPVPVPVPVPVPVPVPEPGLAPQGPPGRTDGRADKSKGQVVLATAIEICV

[8] = molecular target: T3, Receptor-interacting serine/threonine-protein kinase 1 (Homo sapiens) (UniProt Q13546); assay: Inhibition of human recombinant RIPK1 at 500 nM related to control ULK1
T3 sequence (whole entry): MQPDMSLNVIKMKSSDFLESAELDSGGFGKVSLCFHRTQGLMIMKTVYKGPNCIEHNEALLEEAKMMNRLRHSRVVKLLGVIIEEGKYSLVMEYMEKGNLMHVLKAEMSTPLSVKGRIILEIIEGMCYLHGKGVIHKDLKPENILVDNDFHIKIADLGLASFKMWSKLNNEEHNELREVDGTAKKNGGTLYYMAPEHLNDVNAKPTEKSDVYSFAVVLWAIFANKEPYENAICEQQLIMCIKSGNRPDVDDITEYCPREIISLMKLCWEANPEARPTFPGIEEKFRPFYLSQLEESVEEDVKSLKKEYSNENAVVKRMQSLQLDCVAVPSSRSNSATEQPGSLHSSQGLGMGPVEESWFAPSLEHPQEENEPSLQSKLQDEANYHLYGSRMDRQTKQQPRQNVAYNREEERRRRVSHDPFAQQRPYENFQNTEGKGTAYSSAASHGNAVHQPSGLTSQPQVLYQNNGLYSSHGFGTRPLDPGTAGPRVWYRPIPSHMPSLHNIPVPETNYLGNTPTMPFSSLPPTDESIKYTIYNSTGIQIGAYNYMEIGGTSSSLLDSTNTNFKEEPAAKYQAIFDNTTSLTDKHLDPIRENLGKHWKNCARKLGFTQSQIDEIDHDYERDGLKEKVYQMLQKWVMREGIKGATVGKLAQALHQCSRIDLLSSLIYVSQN

[9] = molecular target: Serine/threonine-protein kinase PAK 1 (Homo sapiens) (UniProt Q13153); assay: Inhibition of human recombinant PAK1 at 500 nM related to control ULK1
Sequence of Serine/threonine-protein kinase PAK 1 (Homo sapiens) (Q13153 whole entry, looked up): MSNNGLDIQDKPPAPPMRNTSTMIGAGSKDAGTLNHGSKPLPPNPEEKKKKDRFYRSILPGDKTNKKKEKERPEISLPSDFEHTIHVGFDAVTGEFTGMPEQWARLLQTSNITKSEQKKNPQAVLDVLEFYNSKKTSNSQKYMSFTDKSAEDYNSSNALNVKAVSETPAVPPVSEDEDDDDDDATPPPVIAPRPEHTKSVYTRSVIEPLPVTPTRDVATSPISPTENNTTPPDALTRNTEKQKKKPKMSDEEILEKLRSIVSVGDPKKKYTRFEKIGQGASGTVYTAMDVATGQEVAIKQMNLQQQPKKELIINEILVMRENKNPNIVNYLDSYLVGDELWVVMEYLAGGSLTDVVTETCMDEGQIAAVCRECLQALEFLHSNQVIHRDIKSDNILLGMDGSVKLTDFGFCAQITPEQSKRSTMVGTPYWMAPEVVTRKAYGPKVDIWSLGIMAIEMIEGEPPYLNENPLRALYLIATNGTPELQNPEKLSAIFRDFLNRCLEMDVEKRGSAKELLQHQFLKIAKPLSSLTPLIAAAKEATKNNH

[10] = molecular target: Tyrosine-protein kinase Fyn (Homo sapiens) (UniProt P06241); assay: Inhibition of human recombinant FYN at 500 nM related to control ULK1
Sequence of Tyrosine-protein kinase Fyn (Homo sapiens) (P06241 2-537 limits assumed): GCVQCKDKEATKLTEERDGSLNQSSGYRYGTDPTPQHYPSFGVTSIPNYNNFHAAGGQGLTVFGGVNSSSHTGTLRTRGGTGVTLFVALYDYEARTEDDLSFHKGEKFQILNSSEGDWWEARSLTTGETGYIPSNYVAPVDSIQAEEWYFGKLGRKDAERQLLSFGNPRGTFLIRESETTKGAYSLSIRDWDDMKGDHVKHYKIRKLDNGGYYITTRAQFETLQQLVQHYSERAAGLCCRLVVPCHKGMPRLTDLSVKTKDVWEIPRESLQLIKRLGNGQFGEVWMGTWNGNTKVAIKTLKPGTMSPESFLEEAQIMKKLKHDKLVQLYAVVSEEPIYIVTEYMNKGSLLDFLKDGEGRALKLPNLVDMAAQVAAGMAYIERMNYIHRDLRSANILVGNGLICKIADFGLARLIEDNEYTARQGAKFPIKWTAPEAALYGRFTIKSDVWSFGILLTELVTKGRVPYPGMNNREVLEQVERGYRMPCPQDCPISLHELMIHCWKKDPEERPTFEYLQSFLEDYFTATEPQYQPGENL

Sequence of Tyrosine-protein kinase FRK (Homo sapiens) (P42685 whole entry): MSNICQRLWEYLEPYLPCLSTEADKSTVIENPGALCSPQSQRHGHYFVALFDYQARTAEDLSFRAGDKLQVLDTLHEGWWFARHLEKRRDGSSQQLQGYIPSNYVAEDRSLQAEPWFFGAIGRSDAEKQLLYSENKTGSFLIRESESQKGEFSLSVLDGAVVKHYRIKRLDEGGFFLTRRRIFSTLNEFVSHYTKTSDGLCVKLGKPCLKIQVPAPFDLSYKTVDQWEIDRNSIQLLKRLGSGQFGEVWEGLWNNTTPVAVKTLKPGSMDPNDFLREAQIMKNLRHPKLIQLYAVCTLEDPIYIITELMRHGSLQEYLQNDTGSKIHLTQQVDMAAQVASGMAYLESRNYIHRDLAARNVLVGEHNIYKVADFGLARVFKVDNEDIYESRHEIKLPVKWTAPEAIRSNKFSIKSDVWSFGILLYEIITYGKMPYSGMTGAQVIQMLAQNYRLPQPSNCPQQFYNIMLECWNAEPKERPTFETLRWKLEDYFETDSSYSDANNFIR

O=C(N[C@@H](C1CC1)C(F)(F)F)c1cc(-c2cnn3cc(-c4ccc(F)cc4)cnc23)cs1
fold change (FC) [1]: 0 | fold change (FC) [2]: 0

CC(C)[C@H](NC(=O)c1cc(-c2cnn3cc(-c4ccc(OCCN5CCCCC5)cc4)cnc23)cs1)C(F)(F)F
fold change (FC) [3]: 0.23 | inhibition [4]: 0% | inhibition [5]: 0%

CNC(=O)c1ccccc1Oc1nc(Nc2cc(OC)c(OC)c(OC)c2)ncc1Br
inhibition [6]: 6% | fold change (FC) [7]: 0.68 | fold change (FC) [8]: 0.09 | fold change (FC) [9]: 0.27 | fold change (FC) [10]: 0.26
